Active and inactive are the calls of the source. No cut-off for these calls is given here.
Legend:
[1] = biological target: T1, Cannabinoid receptor 1 (Mus musculus, UniProt P47746); assay: Displacement of [3H]CP-55940 from CB1 receptor in DBA/J2 mouse brain; type: tissue-based
[2] = biological target: Cannabinoid receptor 2 (Mus musculus, UniProt P47936); assay: Displacement of [3H]CP-55940 from CB2 receptor in DBA/J2 mouse spleen
Outline: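 Membranes (40-60 µg protein) from mouse brain minus cerebellum (CB1) or spleen (CB2), incubated 1 h at 30 °C with 0.5 nM [3H]CP-55,940 in TME buffer (pH 7.4) with 5 mg/mL BSA. GF/C filtration, scintillation counting. IC50 by nonlinear fit, converted to Ki by Cheng-Prusoff; at least three membrane preparations.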

[3] = biological target: Cannabinoid receptor (Mus musculus) (UniProt P47746+P47936); assay: Selectivity for DBA/J2 mouse CB2 receptor over CB1 receptor; type: protein assay
[4] = biological target: Cannabinoid receptor 2 (Homo sapiens) (UniProt P34972); assay: Activity at CB2 receptor assessed as reduction in CD203c expression in activated human basophil; type: functional
Outline: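 Human basophil-rich leukocytes from donor blood buffy coats via Ficoll-Paque. Cells pretreated with compound 1 nM to 1 µM for 30 min at 37 °C, then stimulated with anti-IgE 1 µg/mL for 30 min at 37 °C. CD203c (PE) read by flow cytometry on IgE-FITC-gated basophils. Antagonist check: SR 144528 or AM251 100 nM preincubated 30 min. Six experiments in triplicate.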

[5] = biological target: Cannabinoid receptor 1 (Mus musculus) (UniProt P47746); assay: Activity at CB1 receptor assessed as stimulation of [35S]GTP-gamma-S binding in DBA/J2 mouse brain relative to control; type: functional
Outline: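 Mouse brain (minus cerebellum) P2 membranes, 5-10 µg protein, incubated 60 min at 30 °C in 50 mM Tris-HCl, 3 mM MgCl2, 0.2 mM EGTA, 100 mM NaCl, pH 7.4, 0.1% BSA, with 0.05 nM [35S]GTPγS, 30 µM GDP, compound 1-5000 nM. Filtration, scintillation counting. Nonspecific binding with 10 µM GTPγS. Stimulation as % above basal. EC50/Emax by nonlinear regression; at least four experiments in duplicate.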

[6] = biological target: Cannabinoid receptor 1 (Mus musculus) (UniProt P47746); assay: (§1) Activity at CB1 receptor assessed as stimulation of [35S]GTP-gamma-S binding in DBA/J2 mouse brain; type: functional; conditions: filed as agonist
[7] = biological target: T1, Cannabinoid receptor 1; assay: as §1; type: functional

Cannabinoid receptor 2, sequence (P47936 whole entry): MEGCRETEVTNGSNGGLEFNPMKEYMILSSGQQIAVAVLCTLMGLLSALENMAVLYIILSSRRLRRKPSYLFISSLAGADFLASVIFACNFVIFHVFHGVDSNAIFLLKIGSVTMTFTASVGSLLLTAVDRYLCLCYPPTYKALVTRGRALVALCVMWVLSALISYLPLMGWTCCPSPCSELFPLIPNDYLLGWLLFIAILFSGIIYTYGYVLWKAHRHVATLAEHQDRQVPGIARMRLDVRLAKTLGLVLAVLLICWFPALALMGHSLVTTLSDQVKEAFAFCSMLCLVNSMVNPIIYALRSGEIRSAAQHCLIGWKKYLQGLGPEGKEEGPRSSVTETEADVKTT
Cannabinoid receptor 1 (Mus musculus), sequence (P47746 whole entry): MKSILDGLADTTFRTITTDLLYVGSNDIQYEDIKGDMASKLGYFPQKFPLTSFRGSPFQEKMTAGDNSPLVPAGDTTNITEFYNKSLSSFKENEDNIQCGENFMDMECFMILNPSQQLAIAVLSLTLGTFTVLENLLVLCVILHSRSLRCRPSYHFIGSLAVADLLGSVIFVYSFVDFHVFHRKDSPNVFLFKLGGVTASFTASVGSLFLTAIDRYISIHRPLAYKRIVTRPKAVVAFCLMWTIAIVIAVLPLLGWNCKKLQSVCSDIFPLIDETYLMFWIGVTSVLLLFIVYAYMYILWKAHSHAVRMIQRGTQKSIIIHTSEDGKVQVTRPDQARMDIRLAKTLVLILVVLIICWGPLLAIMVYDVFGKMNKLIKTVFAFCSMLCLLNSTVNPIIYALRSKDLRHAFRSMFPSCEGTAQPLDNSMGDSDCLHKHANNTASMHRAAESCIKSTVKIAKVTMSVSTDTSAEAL
Cannabinoid receptor (Mus musculus), sequence (P47746 whole entry, looked up): as the sequence (P47746 whole entry) above
Cannabinoid receptor (Mus musculus), sequence (P47936 whole entry, looked up): as the sequence (P47936 whole entry) above
T1 sequence (P47746 whole entry): as the sequence (P47746 whole entry) above
Cannabinoid receptor 2 (Homo sapiens), sequence (P34972 whole entry): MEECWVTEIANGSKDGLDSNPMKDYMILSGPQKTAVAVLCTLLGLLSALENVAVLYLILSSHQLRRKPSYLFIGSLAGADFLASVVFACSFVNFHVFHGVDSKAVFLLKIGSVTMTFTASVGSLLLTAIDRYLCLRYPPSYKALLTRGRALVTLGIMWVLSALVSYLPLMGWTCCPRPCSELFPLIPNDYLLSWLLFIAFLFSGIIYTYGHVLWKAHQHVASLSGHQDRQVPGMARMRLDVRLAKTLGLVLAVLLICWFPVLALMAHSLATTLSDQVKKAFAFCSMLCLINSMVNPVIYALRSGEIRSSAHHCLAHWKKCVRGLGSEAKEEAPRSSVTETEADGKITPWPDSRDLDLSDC

Structure (SMILES)	Ki [1]	Ki [2]	Ratio Ki [3]	Activity [4]	Emax [5]	Activity [6]	EC50 [7]
Cc1ccc2c(n1)N(Cc1ccccc1)CC(C(=O)NC1CCCCC1)C2O (stereo not given)	> 1 µM	> 1 µM	–	–	–	–	–
O=C(NC1CCCCC1)c1cn(Cc2ccc(F)cc2)c2nc(Cl)ccc2c1=O	0.495 µM	0.0214 µM	23	–	–	–	–
O=C(NC1CCCCC1)c1cn(CCN2CCOCC2)c2cc(Cl)ccc2c1=O	> 1 µM	0.0033 µM	> 303	–	–	–	–
Cc1ccc2c(=O)c(C(=O)NC3CCCC3)cn(CCN3CCOCC3)c2n1	> 1 µM	0.05 µM	> 20	Active	–	–	–
O=C(NC1CCCCC1)c1cn(CCN2CCOCC2)c2ncccc2c1=O	> 1 µM	0.0672 µM	> 15	–	–	–	–
O=C(NC1CCCCC1)c1cn(Cc2ccccc2)c2ccccc2c1=O	> 1 µM	0.0048 µM	> 210	Active	–	–	–
CCCCC/C=C\C/C=C\C/C=C\C/C=C\CCCC(=O)NCCCl	0.0039 µM	0.121 µM	0.03	–	–	–	–
Cc1ccc2c(n1)N(Cc1ccccc1F)CC(C(=O)NC1CCCCC1)C2O (stereo not given)	> 1 µM	> 1 µM	–	–	–	–	–
Cc1ccc2c(=O)c(C(=O)NC3CCC(C)CC3)cn(Cc3ccc(F)cc3)c2n1 (stereo not given)	0.0087 µM	0.0014 µM	6	–	172%	Agonist	0.027 µM
Cc1ccc2c(=O)c(C(=O)NC3CCCCC3)cn(CCN3CCN(c4ccccc4)CC3)c2n1	> 1 µM	> 1 µM	–	–	–	–	–
O=C(NC1CCCCC1)c1cn(Cc2ccccc2F)c2nc(Cl)ccc2c1=O	–	0.0181 µM	–	–	–	–	–
COc1ccc(Cn2cc(C(=O)NC3CCCCC3)c(=O)c3ccc(C)nc32)cc1	> 1 µM	0.0358 µM	> 28	–	–	–	–
O=C(NC1CCCCC1)c1cn(Cc2ccccc2)c2ncccc2c1=O	> 1 µM	0.0486 µM	> 21	–	–	–	–
Cc1ccc2c(=O)c(C(=O)NC3CCCCCC3)cn(Cc3ccc(F)cc3)c2n1	0.0043 µM	0.001 µM	4.3	–	–	–	–
CC1CCC(NC(=O)c2cn(CCN3CCOCC3)c3nc(Cl)ccc3c2=O)CC1 (stereo not given)	> 1 µM	0.0405 µM	> 25	–	–	–	–
Cc1ccc2c(=O)c(C(=O)NC3CCCCCC3)cn(Cc3ccccc3)c2n1	0.143 µM	0.0051 µM	28	–	–	–	–
O=C(NC1CCCCC1)c1cn(Cc2ccccc2)c2nc(Cl)ccc2c1=O	0.464 µM	0.0246 µM	19	–	–	–	–
O=C(NC1CCCCC1)c1cn(Cc2ccc(F)cc2)c2ncccc2c1=O	0.384 µM	0.013 µM	29	–	–	–	–
Cc1ccc2c(=O)c(C(=O)NC3CCCCC3)cn(Cc3ccccc3)c2n1	0.127 µM	0.01 µM	13	–	–	–	–
Cc1ccc2c(=O)c(C(=O)NC3CCCCC3)cn(CCc3ccccc3)c2n1	> 1 µM	0.0163 µM	> 62	–	–	–	–
CCCC(C)(C)c1ccc2c(c1)OC(C)(C)[C@@H]1CC=C(C)C[C@@H]21	0.458 µM	0.065 µM	7	–	–	–	–
Cc1c(C(=O)c2cccc3ccccc23)c2cccc3c2n1[C@H](CN1CCOCC1)CO3	–	–	–	–	187%	–	–
Cc1ccc2c(n1)N(CCN1CCOCC1)CC(C(=O)NC1CCC(C)CC1)C2O (stereo not given)	> 1 µM	> 1 µM	–	–	–	–	–
Cc1ccc2c(=O)c(C(=O)NC3CCCCCC3)cn(Cc3ccccc3F)c2n1	0.149 µM	0.0134 µM	11	–	–	–	–
Cc1ccc2c(=O)c(C(=O)NC3CCC(C)CC3)cn(Cc3ccccc3F)c2n1 (stereo not given)	0.0375 µM	0.0084 µM	4	–	161%	Agonist	0.138 µM
